Test results: ChEMBL document CHEMBL1152830, “Synthesis of 2-sulfanyl-6-methyl-1,4-dihydropyrimidines as a new class of antifilarial agents” (Eur J Med Chem, 2008)
The source made the active and inactive calls. The calls are words filed in the database; no cut-off is given here.

Experiments:
Brugia malayi [1] = experiment: Antifilarial activity against Brugia malayi sub-periodic strain at 100 uM by MTT reduction assay; format: functional
Summary of the method: (§1)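 MTT reduction was measured on adult B. malayi worms after in vitro drug exposure. Each result is percent inhibition of MTT reduction relative to vehicle control, given as mean ± SD.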

Brugia malayi [2] = experiment: Antifilarial activity against Brugia malayi sub-periodic strain assessed as motility at 100 uM; format: functional, organism-based
Summary of the method: (§2)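 Adult B. malayi worms kept in vitro with compound, then motility scored. The worms were also moved to fresh drug-free medium at 37 °C for 30 min to judge whether paralysis was irreversible. The vehicle served as control.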

Brugia malayi [3] = experiment: Antifilarial activity against Brugia malayi sub-periodic strain in Mastomys coucha assessed as reduction in worm burden at 25 mg/kg, ip for 5 days relative to control; format: functional; design: scale not given: the % may be the effect or the level left; settings: route intraperitoneal
Brugia malayi [4] = experiment: Antifilarial activity against Brugia malayi sub-periodic strain assessed as sluggish motility at 400 uM; format: functional, organism-based; summary of the method: as §2
Brugia malayi [5] = experiment: Antifilarial activity against Brugia malayi sub-periodic strain at 400 uM by MTT reduction assay; format: functional, organism-based; summary of the method: as §1
Brugia malayi [6] = experiment: Antifilarial activity against Brugia malayi sub-periodic strain at 50 uM by MTT reduction assay; format: functional; summary of the method: as §1
Brugia malayi [7] = experiment: Antifilarial activity against Brugia malayi sub-periodic strain assessed as motility at 200 uM; format: functional, organism-based; summary of the method: as §2
Brugia malayi [8] = experiment: Embryostatic activity against Brugia malayi sub-periodic strain in Mastomys coucha assessed as sterilized female worms at 25 mg/kg, ip for 5 days; format: functional; settings: route intraperitoneal
Brugia malayi [9] = experiment: Antifilarial activity against Brugia malayi sub-periodic strain assessed as motility at 50 uM; format: functional, organism-based; summary of the method: as §2
Brugia malayi [10] = experiment: Antifilarial activity against Brugia malayi sub-periodic strain in Mastomys coucha assessed as microfilarial count at 25 mg/kg, ip for 5 days measured after 8 days; format: functional; settings: route intraperitoneal
Brugia malayi [11] = experiment: Antifilarial activity against Brugia malayi sub-periodic strain at 200 uM by MTT reduction assay; format: functional, organism-based; summary of the method: as §1
Brugia malayi [12] = experiment: Antifilarial activity against transplanted adult worms of Brugia malayi sub-periodic strain in Meriones unguiculatus assessed as reduction in worm burden 12.5 mg/kg, ip for 5 days relative to control; format: functional, organism-based; design: dose 12.5 mg/kg
Summary of the method: (§3)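 Meriones unguiculatus (jirds) carrying transplanted adult B. malayi were dosed i.p. once daily for 5 days, 5 animals per group. Microfilariae in the peritoneal cavity were checked. Live male and female worms and sterilized females were counted. Results are percent relative to untreated controls, given as mean ± SD.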

Brugia malayi [13] = experiment: Embryostatic activity against transplanted adult worms of Brugia malayi sub-periodic strain in Meriones unguiculatus assessed as sterilized female worms at 12.5 mg/kg, ip for 5 days; format: functional; settings: route intraperitoneal; summary of the method: as §3
Brugia malayi [14] = experiment: Antifilarial activity against Brugia malayi sub-periodic strain assessed as complete loss of motility at 100 uM; format: functional, organism-based; summary of the method: as §2
Brugia malayi [15] = experiment: Embryostatic activity against Brugia malayi sub-periodic strain in Mastomys coucha assessed as sterilized female worms at 100 mg/kg, ip for 5 days; format: functional; settings: route intraperitoneal
Brugia malayi [16] = experiment: Antifilarial activity against Brugia malayi sub-periodic strain assessed as complete loss of motility at 25 uM; format: functional, organism-based; summary of the method: as §2
Brugia malayi [17] = experiment: Embryostatic activity against Brugia malayi sub-periodic strain in Mastomys coucha assessed as sterilized female worms at 50 mg/kg, ip for 5 days; format: functional; settings: route intraperitoneal
Brugia malayi [18] = experiment: Antifilarial activity against Brugia malayi sub-periodic strain assessed as complete loss of motility at 50 uM; format: functional, organism-based; summary of the method: as §2
Brugia malayi [19] = experiment: Antifilarial activity against Brugia malayi sub-periodic strain in Mastomys coucha assessed as microfilarial count at 50 mg/kg, ip for 5 days measured after 8 days; format: functional; settings: route intraperitoneal
Brugia malayi [20] = experiment: Embryostatic activity against transplanted adult worms of Brugia malayi sub-periodic strain in Meriones unguiculatus assessed as sterilized female worms at 100 mg/kg, ip for 5 days; format: functional; settings: route intraperitoneal; summary of the method: as §3
Brugia malayi [21] = experiment: Antifilarial activity against Brugia malayi sub-periodic strain in Mastomys coucha assessed as microfilarial count at 100 mg/kg, ip for 5 days measured after 8 days; format: functional; settings: route intraperitoneal
Brugia malayi [22] = experiment: Antifilarial activity against Brugia malayi sub-periodic strain in Mastomys coucha assessed as reduction in worm burden at 50 mg/kg, ip for 5 days relative to control; format: functional; design: scale not given: the % may be the effect or the level left; settings: route intraperitoneal
Brugia malayi [23] = experiment: Antifilarial activity against transplanted adult worms of Brugia malayi sub-periodic strain in Meriones unguiculatus assessed as reduction in worm burden 100 mg/kg, ip for 5 days relative to control; format: functional; design: scale not given: the % may be the effect or the level left; settings: route intraperitoneal; summary of the method: as §3
Brugia malayi [24] = experiment: Antifilarial activity against Brugia malayi sub-periodic strain in Mastomys coucha assessed as reduction in worm burden at 100 mg/kg, ip for 5 days relative to control; format: functional; design: scale not given: the % may be the effect or the level left; settings: route intraperitoneal
Mastomys coucha = experiment: Toxicity against Mastomys coucha assessed as mortality at 50 to 100 mg/kg, ip for 5 days measured after 15 days; format: organism-based; design: dose 50-100 mg/kg, route intraperitoneal; settings: in vivo, 360 h
Summary of the method: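 Normal (uninfected) Mastomys coucha received the compound i.p. once daily for 5 days. Animals were watched for mortality and for adverse effects on general and gross health during dosing and for up to 15 days after treatment.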

Brugia malayi [25] = experiment: Antifilarial activity against Brugia malayi sub-periodic strain at 25 uM by MTT reduction assay; format: functional; summary of the method: as §1
Brugia malayi [26] = experiment: Antifilarial activity against Brugia malayi sub-periodic strain assessed as sluggish motility at 25 uM; format: functional, organism-based; summary of the method: as §2
Brugia malayi [27] = experiment: Antifilarial activity against Brugia malayi sub-periodic strain assessed as motility at 25 uM; format: functional, organism-based; summary of the method: as §2

CCCCCSC1=NC(c2ccc(OC)cc2)C(C(=O)OCC)=C(C)N1 (centres undefined)
inhibition at 100 µM (Brugia malayi [1]): 22.4%
Activity (Brugia malayi [2]): inactive

CCN(CC)C(=O)N1CCN(C)CC1.O=C(O)CC(O)(CC(=O)O)C(=O)O [DIETHYLCARBAMAZINE CITRATE]
Activity (Brugia malayi [3]): 0%
Activity (Brugia malayi [4]): Active
inhibition (Brugia malayi [5]): inactive
inhibition (Brugia malayi [6]): inactive
inhibition (Brugia malayi [1]): inactive
Activity (Brugia malayi [7]): inactive
Activity (Brugia malayi [8]): 29.7%
Activity (Brugia malayi [9]): inactive
Activity (Brugia malayi [10]): 20.33
Activity (Brugia malayi [2]): inactive
inhibition (Brugia malayi [11]): inactive
Activity (Brugia malayi [12]): inactive
Activity (Brugia malayi [13]): 10.53%

CCCCSC1=NC(c2cccc([N+](=O)[O-])c2)C(C(=O)OCC)=C(C)N1 (centres undefined)
inhibition at 100 µM (Brugia malayi [1]): 25.7%
Activity (Brugia malayi [14]): Active

CCCCCCCCCCCCCCSC1=NC(c2cccc3ccccc23)C(C(=O)OCC)=C(C)N1 (centres undefined)
inhibition at 100 µM (Brugia malayi [1]): 24.3%
Activity (Brugia malayi [14]): Active

CCCCCSC1=NC(c2ccc(F)cc2)C(C(=O)OCC)=C(C)N1 (centres undefined)
Activity (Brugia malayi [15]): 67.71%
Activity (Brugia malayi [16]): Active
Activity (Brugia malayi [17]): 38.1%
Activity (Brugia malayi [18]): Active
Activity (Brugia malayi [19]): 116.5
Activity (Brugia malayi [20]): 34.31%
inhibition at 50 µM (Brugia malayi [6]): 68.5%
inhibition at 100 µM (Brugia malayi [1]): 68.6%
Activity (Brugia malayi [21]): 142.67
Activity (Brugia malayi [22]): 30.8%
Activity (Brugia malayi [23]): 46.03%
Activity (Brugia malayi [24]): 50%
Activity (Brugia malayi [14]): Active
Activity (Mastomys coucha): Non-toxic
inhibition at 25 µM (Brugia malayi [25]): 25.8%

CCCCCSC1=NC(c2ccc(Cl)cc2)C(C(=O)OCC)=C(C)N1 (centres undefined)
inhibition (Brugia malayi [1]): inactive
Activity (Brugia malayi [2]): inactive

CCCCCCCCCCCCCCSC1=NC(c2ccc(F)cc2)C(C(=O)OCC)=C(C)N1 (centres undefined)
inhibition (Brugia malayi [6]): inactive
inhibition (Brugia malayi [1]): inactive
Activity (Brugia malayi [9]): inactive
Activity (Brugia malayi [14]): Active

CCCCCSC1=NC(c2cccc([N+](=O)[O-])c2)C(C(=O)OCC)=C(C)N1 (centres undefined)
inhibition at 100 µM (Brugia malayi [1]): 15.4%
Activity (Brugia malayi [2]): inactive

CCOC(=O)C1=C(C)NC(SCc2ccccc2)=NC1c1cccc([N+](=O)[O-])c1 (centres undefined)
inhibition at 100 µM (Brugia malayi [1]): 43.1%
Activity (Brugia malayi [14]): Active

CCCCCSC1=NC(c2cccc3ccccc23)C(C(=O)OCC)=C(C)N1 (centres undefined)
inhibition (Brugia malayi [1]): inactive
Activity (Brugia malayi [2]): inactive

CCCCSC1=NC(c2cccc3ccccc23)C(C(=O)OCC)=C(C)N1 (centres undefined)
Activity (Brugia malayi [15]): 25.77%
Activity (Brugia malayi [18]): Active
Activity (Brugia malayi [26]): Active
inhibition (Brugia malayi [6]): inactive
inhibition at 100 µM (Brugia malayi [1]): 49%
Activity (Brugia malayi [21]): 47.33
Activity (Brugia malayi [24]): 0%
Activity (Brugia malayi [14]): Active
Activity (Mastomys coucha): Non-toxic
inhibition at 25 µM (Brugia malayi [25]): 30.4%

CCOC(=O)C1=C(C)NC(SCc2ccccc2)=NC1c1cccc2ccccc12 (centres undefined)
inhibition at 100 µM (Brugia malayi [1]): 18.9%
Activity (Brugia malayi [14]): Active

CCOC(=O)C1=C(C)NC(SCc2ccccc2)=NC1c1ccc(OC)cc1 (centres undefined)
Activity (Brugia malayi [15]): 34.58%
Activity (Brugia malayi [18]): Active
Activity (Brugia malayi [26]): Active
inhibition at 50 µM (Brugia malayi [6]): 19.3%
inhibition at 100 µM (Brugia malayi [1]): 52.1%
Activity (Brugia malayi [21]): 89.7
Activity (Brugia malayi [24]): 19.66%
Activity (Brugia malayi [14]): Active
Activity (Mastomys coucha): Non-toxic
inhibition (Brugia malayi [25]): inactive

CCCCCCCCCCCCCCSC1=NC(c2ccc(OC)cc2)C(C(=O)OCC)=C(C)N1 (centres undefined)
inhibition (Brugia malayi [6]): inactive
inhibition (Brugia malayi [1]): inactive
Activity (Brugia malayi [9]): inactive
Activity (Brugia malayi [27]): inactive
Activity (Brugia malayi [2]): inactive
inhibition (Brugia malayi [25]): inactive
